Results on 9 compounds are retold here after ChEMBL document CHEMBL4392827, “Tryptamine derivatives disarm colistin resistance in polymyxin-resistant gram-negative bacteria” (Bioorg Med Chem, 2019).

In series [1] the test system is Klebsiella pneumoniae. Description: Potentiation of colistin-induced antimicrobial activity against Klebsiella pneumoniae ATCC BAA-2146 expressing NDM1 gene assessed as fold reduction in colistin MIC at 60 uM after 18 hrs by broth microdilution assay. The format is functional. Put shortly: (§1)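 Bacteria grown 4–6 h in cation-adjusted Mueller-Hinton broth and diluted to 5 ×10^5 CFU/mL. Adjuvant from DMSO stock held at fixed 60 μM while colistin is twofold serially diluted in the same adjuvant-dosed broth. Plates sealed and kept stationary at 37°C for 18 h. Colistin MIC read and fold reduction taken relative to colistin alone.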

Series [2] concerns Klebsiella pneumoniae. Put plainly: Potentiation of colistin-induced antimicrobial activity against colistin-resistant Klebsiella pneumoniae isolate C3 assessed as fold reduction in colistin MIC at 60 uM after 18 hrs by broth microdilution assay. The class given is functional. Put shortly:
(§2)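 Checkerboard-style resensitization following adapted CLSI broth microdilution. Bacteria were grown 4–6 h in CAMHB and subcultured to 5×10^5 CFU/mL. Adjuvant was added from DMSO stock and held constant while colistin was serially diluted in the dosed subculture. Plates were incubated stationary at 37°C for 18 h, then MICs were read. Fold reduction was taken relative to the colistin MIC without adjuvant.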
Background: Dilution methods test growth across graded concentrations, often in twofold steps.

The test system of series [3] is Acinetobacter baumannii. Description: Potentiation of colistin-induced antimicrobial activity against colistin-resistant Acinetobacter baumannii 4106 assessed as fold reduction in colistin MIC at 60 uM after 18 hrs by broth microdilution assay. The class given is functional. Put shortly:
as §2

Series [4] concerns Acinetobacter baumannii. Put plainly: Potentiation of colistin-induced antimicrobial activity against Acinetobacter baumannii ATCC 17978 assessed as fold reduction in colistin MIC at 60 uM after 18 hrs by broth microdilution assay. The format is functional. Put shortly:
as §1

For series [5], the system named is Acinetobacter baumannii. Description: Potentiation of colistin-induced antimicrobial activity against colistin-resistant Acinetobacter baumannii isolate 3942 assessed as fold reduction in colistin MIC at 60 uM after 18 hrs by broth microdilution assay. The format is functional. Put shortly: as §2
Series [6] has as its system Acinetobacter baumannii. Description: Potentiation of colistin-induced antimicrobial activity against colistin-resistant Acinetobacter baumannii isolate 4112 assessed as fold reduction in colistin MIC at 60 uM after 18 hrs by broth microdilution assay. The class given is functional. Put shortly: as §2
In series [7] the test system is Klebsiella pneumoniae. Put plainly: Potentiation of colistin-induced antimicrobial activity against colistin-resistant Klebsiella pneumoniae isolate A5 assessed as fold reduction in colistin MIC at 60 uM after 18 hrs by broth microdilution assay. The format is functional. Put shortly:
as §2

For series [8], the system named is Escherichia coli. Description: Potentiation of colistin-induced antimicrobial activity against Escherichia coli ATCC 25922 assessed as fold reduction in colistin MIC at 60 uM after 18 hrs by broth microdilution assay. The class given is functional. Put shortly: as §1
In series [9] the test system is Acinetobacter baumannii. Put plainly: Potentiation of colistin-induced antimicrobial activity against colistin-sensitive Acinetobacter baumannii 5075 assessed as fold reduction in colistin MIC at 60 uM after 18 hrs by broth microdilution assay. The class given is functional. Put shortly: as §1
Series [10] has as its system Acinetobacter baumannii. Description: Potentiation of colistin-induced antimicrobial activity against colistin-resistant Acinetobacter baumannii isolate 3941 assessed as fold reduction in colistin MIC at 60 uM after 18 hrs by broth microdilution assay. The class given is functional. Put shortly:
as §2

Series [11] has as its system Klebsiella pneumoniae. Put plainly: Potentiation of colistin-induced antimicrobial activity against colistin-resistant Klebsiella pneumoniae B9 assessed as fold reduction in colistin MIC at 60 uM after 18 hrs by broth microdilution assay. The class given is functional. Put shortly:
as §2

For series [12], the system named is Escherichia coli. Description: Potentiation of colistin-induced antimicrobial activity against colistin-resistant Escherichia coli ATCC 25922 expressing mcr1 gene assessed as fold reduction in colistin MIC at 60 uM after 18 hrs by broth microdilution assay. The class given is functional. Put shortly:
as §2

The subject of series [13] is Acinetobacter baumannii. Description: Potentiation of colistin-induced antimicrobial activity against colistin-resistant Acinetobacter baumannii ATCC 17978 expressing mcr1 gene assessed as fold reduction in colistin MIC at 60 uM after 18 hrs by broth microdilution assay. The format is functional. Put shortly: as §2
Series [14] deals with Acinetobacter baumannii. Put plainly: Toxicity in Acinetobacter baumannii 4106 after 18 hrs by broth microdilution assay. To be noted: in vitro. The format is organism-based. Put shortly: (§3)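 Single-agent MIC per CLSI broth microdilution. Cells from a 4–6 h culture in cation-adjusted Mueller-Hinton broth adjusted to 5 ×10^5 CFU/mL. Compound (DMSO stock) added to 200 μM top concentration and twofold serially diluted six times, with an untreated control row. Plates sealed and incubated stationary at 37°C for 18 h before MIC read.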

The subject of series [15] is Acinetobacter baumannii. Description: Toxicity in Acinetobacter baumannii ATCC 17978 expressing mcr1 gene after 18 hrs by broth microdilution assay. The class given is organism-based. Put shortly: as §3
For series [16], the system named is Escherichia coli. Put plainly: Toxicity in Escherichia coli ATCC 25922 after 18 hrs by broth microdilution assay. The format is organism-based. To be noted: in vitro. Put shortly:
as §3

In series [17] the test system is Klebsiella pneumoniae. Put plainly: Toxicity in Klebsiella pneumoniae B9 after 18 hrs by broth microdilution assay. The class given is organism-based. Put shortly: as §3

As for `O=C(NCCc1c[nH]c2ccccc12)c1cccc(Br)n1`, the “fold change (FC)” value was 2 in the series on Klebsiella pneumoniae [1]; 512 in the series with Klebsiella pneumoniae [2]; 16 in the series with Acinetobacter baumannii [3]; 2 in the series on Acinetobacter baumannii [4]; 8 in the series on Acinetobacter baumannii [5]; 8 in the series with Acinetobacter baumannii [6]. Besides, the “fold change (FC)” value in the series with Klebsiella pneumoniae [7] is 0; with Escherichia coli [8], 2; in the series with Acinetobacter baumannii [9] it was 0; with Acinetobacter baumannii [10] it was 8; with Klebsiella pneumoniae [11], 1024.

As for `O=C(NCCc1c[nH]c2ccccc12)c1cc(Br)c(Br)[nH]1`, the “fold change (FC)” value in the series on Klebsiella pneumoniae [1] is 2; in the series on Klebsiella pneumoniae [2], 1024; with Acinetobacter baumannii [3] it was 512; in the series with Acinetobacter baumannii [4] it was 4; in the series with Escherichia coli [12] it was 8; in the series on Acinetobacter baumannii [5], 512. Besides, the “fold change (FC)” value with Acinetobacter baumannii [6] was 512; with Acinetobacter baumannii [13] it was 32; in the series on Klebsiella pneumoniae [7] it was 256; with Escherichia coli [8], 4; in the series with Acinetobacter baumannii [9] it was 2; in the series on Acinetobacter baumannii [10], 256. In the series on Klebsiella pneumoniae [11], the “fold change (FC)” value is recorded as 2048.

For the compound `O=C(NCc1cc2ccccc2[nH]1)c1cc(Br)c(Br)[nH]1`, the MIC in the series on Acinetobacter baumannii [14], with Acinetobacter baumannii [15], against Escherichia coli [16] and with Klebsiella pneumoniae [17] was over 200 µM throughout. Further, the “fold change (FC)” value is 0 in the series with Klebsiella pneumoniae [1]; 2048 in the series on Klebsiella pneumoniae [2]; 2048 in the series with Acinetobacter baumannii [3]; 2 in the series on Acinetobacter baumannii [4]; 16 in the series on Escherichia coli [12]; 256 in the series on Acinetobacter baumannii [5]. For the same compound, the “fold change (FC)” value with Acinetobacter baumannii [6] is on record as 512; with Acinetobacter baumannii [13], 32; in the series with Klebsiella pneumoniae [7], 512; in the series on Escherichia coli [8], 2; in the series on Acinetobacter baumannii [9], 2; in the series with Acinetobacter baumannii [10], 256. The “fold change (FC)” value in the series on Klebsiella pneumoniae [11] came out at 4096.

As to `Cc1cccc2c(CCNC(=O)c3cc(Br)c(Br)[nH]3)c[nH]c12`, the MIC with Acinetobacter baumannii [14], in the series on Acinetobacter baumannii [15], in the series on Escherichia coli [16] and against Klebsiella pneumoniae [17] was over 200 µM each time. For the same compound, the “fold change (FC)” value came to 2 in the series with Klebsiella pneumoniae [1]; 512 in the series with Klebsiella pneumoniae [2]; 256 with Acinetobacter baumannii [3]; 2 in the series on Acinetobacter baumannii [4]; 8 with Escherichia coli [12]; 256 in the series with Acinetobacter baumannii [5]. Further, the “fold change (FC)” value in the series on Acinetobacter baumannii [6] turned out to be 256; with Acinetobacter baumannii [13], 32; in the series with Klebsiella pneumoniae [7], 256; in the series with Escherichia coli [8], 2; in the series with Acinetobacter baumannii [9], 2; with Acinetobacter baumannii [10] it was 256. In the series on Klebsiella pneumoniae [11], the “fold change (FC)” value worked out at 512.

On to `O=C(NCCc1c[nH]c2ccccc12)c1cc(I)c(I)[nH]1`, for which the “fold change (FC)” value with Klebsiella pneumoniae [1] amounted to 2; in the series on Klebsiella pneumoniae [2] it was 512; in the series with Acinetobacter baumannii [3] it was 128; in the series with Acinetobacter baumannii [4], 2; with Escherichia coli [12], 4; in the series on Acinetobacter baumannii [5] it was 128. Also, the “fold change (FC)” value is given as 128 with Acinetobacter baumannii [6]; 16 with Acinetobacter baumannii [13]; 256 in the series on Klebsiella pneumoniae [7]; 2 in the series on Escherichia coli [8]; 2 in the series on Acinetobacter baumannii [9]; 128 in the series with Acinetobacter baumannii [10]. Also, the “fold change (FC)” value in the series on Klebsiella pneumoniae [11] stood at 2048.

For `O=C(NCCCc1c[nH]c2ccccc12)c1cc(Br)c(Br)[nH]1`, the MIC against Acinetobacter baumannii [14], against Acinetobacter baumannii [15], against Escherichia coli [16] and against Klebsiella pneumoniae [17] was over 200 µM in each case. Also, the “fold change (FC)” value in the series with Klebsiella pneumoniae [1] was determined as 2; in the series with Klebsiella pneumoniae [2], 1024; in the series with Acinetobacter baumannii [3], 512; in the series on Acinetobacter baumannii [4] it was 4; with Escherichia coli [12], 16; in the series on Acinetobacter baumannii [5], 256. Also, the “fold change (FC)” value in the series with Acinetobacter baumannii [6] worked out at 256; in the series on Acinetobacter baumannii [13], 32; in the series with Klebsiella pneumoniae [7] it was 256; in the series on Escherichia coli [8], 2; in the series on Acinetobacter baumannii [9], 4; in the series with Acinetobacter baumannii [10], 256. Also, in the series on Klebsiella pneumoniae [11], the “fold change (FC)” value came to 4096.

For the compound `O=C(NCCc1c[nH]c2cc(F)ccc12)c1cc(Br)c(Br)[nH]1`, the MIC against Acinetobacter baumannii [14], in the series with Acinetobacter baumannii [15], in the series on Escherichia coli [16] and in the series on Klebsiella pneumoniae [17] was over 200 µM in each case. The “fold change (FC)” value with Klebsiella pneumoniae [1] is listed as 2; with Klebsiella pneumoniae [2] it was 512; in the series on Acinetobacter baumannii [3], 512; with Acinetobacter baumannii [4], 2; in the series on Escherichia coli [12], 8; in the series with Acinetobacter baumannii [5] it was 512. The “fold change (FC)” value was 512 in the series on Acinetobacter baumannii [6]; 32 in the series with Acinetobacter baumannii [13]; 256 in the series on Klebsiella pneumoniae [7]; 2 in the series with Escherichia coli [8]; 2 with Acinetobacter baumannii [9]; 512 with Acinetobacter baumannii [10]. Besides, in the series with Klebsiella pneumoniae [11], the “fold change (FC)” value is 64.

With `O=C(NCCc1c[nH]c2ccccc12)c1cc(I)c[nH]1`, the “fold change (FC)” value is on record as 2 in the series on Klebsiella pneumoniae [1]; 128 in the series with Klebsiella pneumoniae [2]; 64 in the series on Acinetobacter baumannii [3]; 2 in the series on Acinetobacter baumannii [4]; 32 in the series with Acinetobacter baumannii [5]; 32 with Acinetobacter baumannii [6]. Besides, the “fold change (FC)” value in the series with Acinetobacter baumannii [13] is on record as 16; with Klebsiella pneumoniae [7] it was 32; in the series on Escherichia coli [8], 2; with Acinetobacter baumannii [9], 0; in the series with Acinetobacter baumannii [10], 64; with Klebsiella pneumoniae [11], 2048.

In the case of `O=C(NCc1ccc2cc[nH]c2c1)c1cc(Br)c(Br)[nH]1`, the MIC in the series on Acinetobacter baumannii [14], in the series with Acinetobacter baumannii [15], with Escherichia coli [16] and with Klebsiella pneumoniae [17] was over 200 µM in each case. Further, the “fold change (FC)” value in the series with Klebsiella pneumoniae [1] came out at 0; in the series with Klebsiella pneumoniae [2], 512; with Acinetobacter baumannii [3] it was 256; in the series with Acinetobacter baumannii [4] it was 2; with Escherichia coli [12], 8; in the series on Acinetobacter baumannii [5] it was 128. Besides, the “fold change (FC)” value in the series with Acinetobacter baumannii [6] turned out to be 256; in the series with Acinetobacter baumannii [13], 32; in the series with Klebsiella pneumoniae [7], 256; in the series with Escherichia coli [8], 2; with Acinetobacter baumannii [9], 2; with Acinetobacter baumannii [10] it was 128. Further, the “fold change (FC)” value in the series on Klebsiella pneumoniae [11] is listed as 2048.
